pIC50: −log10 of the molar value.
Key:
Cannabinoid receptor 2 = Cannabinoid receptor 2 (Homo sapiens, UniProt P34972); assay: Binding affinity to human CB2 receptor
Cannabinoid receptor 1 = Cannabinoid receptor 1 (Homo sapiens, UniProt P21554); assay: Binding affinity to human CB1 receptor
[1] = Oral bioavailability in rat at 1 mg/kg, iv after 4 hrs; assay type: ADME, organism-based; conditions: in vivo
[2] = Ratio of drug level in brain to plasma in rat at 1 mg/kg, iv after 4 hrs; assay type: ADME, organism-based; design: dose 1 mg/kg, route intravenous; conditions: brain and plasma
Procedure, shortened: (§1)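 Rats given 1 mg/kg intravenously; brain and plasma drug concentrations measured 4 h after dosing, and the brain/plasma ratio taken from these levels.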

[3] = Clearance in rat plasma at 1 mg/kg, iv after 4 hrs; assay type: ADME, organism-based; design: dose 1 mg/kg, route intravenous
[4] = Drug level in rat brain at 1 mg/kg, iv after 4 hrs; assay type: ADME, organism-based; design: dose 1 mg/kg, route intravenous; conditions: read-out: Drug uptake; procedure, shortened: as §1
[5] = Half life in rat at 1 mg/kg, iv after 4 hrs; assay type: ADME, organism-based; design: dose 1 mg/kg, route intravenous; conditions: in vivo
[6] = Drug level in rat plasma at 1 mg/kg, iv after 4 hrs; assay type: ADME, organism-based; design: dose 1 mg/kg, route intravenous; conditions: read-out: Drug uptake; procedure, shortened: as §1

Cannabinoid receptor 2, sequence (P34972 whole entry): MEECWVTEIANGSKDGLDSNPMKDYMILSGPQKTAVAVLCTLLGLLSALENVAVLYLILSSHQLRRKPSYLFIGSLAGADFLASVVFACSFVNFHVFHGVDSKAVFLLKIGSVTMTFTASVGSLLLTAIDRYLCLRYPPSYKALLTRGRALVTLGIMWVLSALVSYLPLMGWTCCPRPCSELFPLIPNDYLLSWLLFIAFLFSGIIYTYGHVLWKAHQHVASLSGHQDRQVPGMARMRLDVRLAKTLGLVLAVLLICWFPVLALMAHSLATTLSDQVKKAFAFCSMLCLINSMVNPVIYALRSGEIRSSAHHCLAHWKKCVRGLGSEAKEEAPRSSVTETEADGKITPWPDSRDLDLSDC
Cannabinoid receptor 1, sequence (P21554 whole entry): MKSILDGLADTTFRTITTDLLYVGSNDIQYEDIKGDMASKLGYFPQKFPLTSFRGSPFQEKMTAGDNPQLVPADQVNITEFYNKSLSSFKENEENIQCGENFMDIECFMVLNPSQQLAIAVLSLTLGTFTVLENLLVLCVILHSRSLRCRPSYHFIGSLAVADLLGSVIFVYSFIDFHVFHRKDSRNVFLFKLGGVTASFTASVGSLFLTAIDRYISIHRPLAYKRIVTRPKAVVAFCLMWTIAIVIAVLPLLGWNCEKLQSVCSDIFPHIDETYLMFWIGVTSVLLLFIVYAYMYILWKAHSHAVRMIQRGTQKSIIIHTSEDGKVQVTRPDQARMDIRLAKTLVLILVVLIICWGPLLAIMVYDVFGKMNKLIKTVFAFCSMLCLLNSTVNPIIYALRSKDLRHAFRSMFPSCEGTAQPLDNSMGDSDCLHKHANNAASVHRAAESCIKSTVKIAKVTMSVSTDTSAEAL

SMILES	pIC50 (Cannabinoid receptor 2)	pIC50 (Cannabinoid receptor 1)	further results
CC1(C)CC(=O)c2cc(-c3ccc(Cl)cc3)c(-c3ccc(Cl)cc3Cl)nc2O1	5.89	7.33	–
O=C1CC2(CCCC2)Oc2nc(-c3ccccc3Cl)c(-c3ccc(Cl)cc3)cc21	5.52	7.64	–
O=C1CC2(CCCCC2)Oc2nc(-c3ccccc3Cl)c(-c3ccc(Cl)cc3)cc21	5.08	8.09	–
O=C1CC2(CCSCC2)Oc2nc(-c3ccccc3Cl)c(-c3ccc(Cl)cc3)cc21	5.10	8.31	–
CC1(C)CC(=O)c2cc(-c3ccc(Cl)cc3)c(-c3ccccc3Cl)nc2O1	5.64	6.92	–
CCC1(CC)CC(=O)c2cc(-c3ccc(Cl)cc3)c(-c3ccccc3Cl)nc2O1	5.38	7.82	–
O=C1CC2(CCS(=O)(=O)CC2)Oc2nc(-c3ccccc3Cl)c(-c3ccc(Cl)cc3)cc21	5.39	7.82	–
CN1CCC2(CC1)CC(=O)c1cc(-c3ccc(Cl)cc3)c(-c3ccccc3Cl)nc1O2	< 5.70	6.10	–
CC1(C)CC(C)(O)c2cc(-c3ccc(Cl)cc3)c(-c3ccc(Cl)cc3Cl)nc2O1 (racemic)	5.53	7.10	–
CC1CC(=O)c2cc(-c3ccc(Cl)cc3)c(-c3ccccc3Cl)nc2O1 (racemic)	5.20	7.68	–
O=C1CC(c2cccc(F)c2)Oc2nc(-c3ccccc3Cl)c(-c3ccc(Cl)cc3)cc21 (racemic)	< 5.70	8.77	–
COC1CC(C)(C)Oc2nc(-c3ccc(Cl)cc3Cl)c(-c3ccc(Cl)cc3)cc21 (racemic)	5.42	7.72	–
CC1(C)CC(N)c2cc(-c3ccc(Cl)cc3)c(-c3ccc(Cl)cc3Cl)nc2O1 (racemic)	5.11	6.96	–
CC1(C)CC(O)c2cc(-c3ccc(Cl)cc3)c(-c3ccc(Cl)cc3Cl)nc2O1 (racemic)	5.31	6.89	–
CC(C)C1CC(=O)c2cc(-c3ccc(Cl)cc3)c(-c3ccccc3Cl)nc2O1 (racemic)	5.48	8.49	–
CC(C)(C)C1CC(=O)c2cc(-c3ccc(Cl)cc3)c(-c3ccccc3Cl)nc2O1 (racemic)	5.47	8.72	–
CC(=O)NC1CC2(CCCCC2)Oc2nc(-c3ccccc3Cl)c(-c3ccc(Cl)cc3)cc21 (racemic)	5.41	8.89	–
O=C(CO)NC1CC2(CCCCC2)Oc2nc(-c3ccccc3Cl)c(-c3ccc(Cl)cc3)cc21 (racemic)	5.38	9.52	bioavailability [1]: 13%; Kp at 4 h [2]: 1.7; clearance [3]: 34 mL/min/kg; concentration at 4 h [4]: 27 nM; half-life [5]: 0.8 h; concentration at 4 h [6]: 16 nM

SMILES	pIC50 (Cannabinoid receptor 2)	pIC50 (Cannabinoid receptor 1)	further results
C[C@@H](O)C(=O)NC1CC(C)(C)Oc2nc(-c3ccc(Cl)cc3Cl)c(-c3ccc(Cl)cc3)cc21 (single isomer, unassigned)	–	–	bioavailability [1]: 100%; Kp at 4 h [2]: 0.38; clearance [3]: 4 mL/min/kg; concentration at 4 h [4]: 122 nM; half-life [5]: 7.9 h; concentration at 4 h [6]: 321 nM
CC1(C)CC(NC(=O)CO)c2cc(-c3ccc(Cl)cc3)c(-c3ccccc3Cl)nc2O1 (single isomer, unassigned) [N-(7-(2-CHLOROPHENYL)-6-(4-CHLOROPHENYL)-2,2-DIMETHYL-3,4-DIHYDRO-2H-PYRANO[2,3-B]PYRIDIN-4-YL)-2-HYDROXYACETAMIDE (ENANTIOMERIC MIX)]	4.99	6.44	–
C[C@@H](O)C(=O)NC1CC2(CCCCC2)Oc2nc(-c3ccccc3Cl)c(-c3ccc(Cl)cc3)cc21 (single isomer, unassigned; enantiomer 1)	5.44	9.70	–
CC1(C)CC(C(N)=O)c2cc(-c3ccc(Cl)cc3)c(-c3ccc(Cl)cc3Cl)nc2O1 (single isomer, unassigned; enantiomer 1) [6-(4-CHLOROPHENYL)-7-(2,4-DICHLOROPHENYL)-2,2-DIMETHYL-3,4-DIHYDRO-2H-PYRANO[2,3-B]PYRIDINE-4-CARBOXAMIDE (ENANTIOMERIC MIX)]	5.61	7.01	–
CC(C)(CO)NC(=O)C1CC(C)(C)Oc2nc(-c3ccc(Cl)cc3Cl)c(-c3ccc(Cl)cc3)cc21 (single isomer, unassigned; enantiomer 1) [6-(4-CHLOROPHENYL)-7-(2,4-DICHLOROPHENYL)-N-(1-HYDROXY-2-METHYLPROPAN-2-YL)-2,2-DIMETHYL-3,4-DIHYDRO-2H-PYRANO[2,3-B]PYRIDINE-4-CARBOXAMIDE (ENANTIOMERIC MIX)]	5.29	7.85	–
CC1(C)CC(NC(=O)CO)c2cc(-c3ccc(Cl)cc3)c(-c3ccc(Cl)cc3Cl)nc2O1 (single isomer, unassigned; enantiomer 1) [N-(6-(4-CHLOROPHENYL)-7-(2,4-DICHLOROPHENYL)-2,2-DIMETHYL-3,4-DIHYDRO-2H-PYRANO[2,3-B]PYRIDIN-4-YL)-2-HYDROXYACETAMIDE (ENANTIOMERIC MIX)]	5.32	8.77	–
CC1(C)CC(NC(=O)C(C)(C)CO)c2cc(-c3ccc(Cl)cc3)c(-c3ccc(Cl)cc3Cl)nc2O1 (single isomer, unassigned; enantiomer 1) [N-(6-(4-CHLOROPHENYL)-7-(2,4-DICHLOROPHENYL)-2,2-DIMETHYL-3,4-DIHYDRO-2H-PYRANO[2,3-B]PYRIDIN-4-YL)-3-HYDROXY-2,2-DIMETHYLPROPANAMIDE (ENANTIOMERIC MIX)]	6.24	8.68	–
CC1(C)CC(NC(=O)CO)c2cc(-c3ccc(Cl)cc3)c(-c3ccccc3Cl)nc2O1 (single isomer, unassigned; enantiomer 1) [N-(7-(2-CHLOROPHENYL)-6-(4-CHLOROPHENYL)-2,2-DIMETHYL-3,4-DIHYDRO-2H-PYRANO[2,3-B]PYRIDIN-4-YL)-2-HYDROXYACETAMIDE (ENANTIOMERIC MIX)]	< 5.70	7.34	–
CC1(C)CC(C(N)=O)c2cc(-c3ccc(Cl)cc3)c(-c3ccc(Cl)cc3Cl)nc2O1 (single isomer, unassigned; enantiomer 2) [6-(4-CHLOROPHENYL)-7-(2,4-DICHLOROPHENYL)-2,2-DIMETHYL-3,4-DIHYDRO-2H-PYRANO[2,3-B]PYRIDINE-4-CARBOXAMIDE (ENANTIOMERIC MIX)]	< 5.70	6.66	–
CC(C)(CO)NC(=O)C1CC(C)(C)Oc2nc(-c3ccc(Cl)cc3Cl)c(-c3ccc(Cl)cc3)cc21 (single isomer, unassigned; enantiomer 2) [6-(4-CHLOROPHENYL)-7-(2,4-DICHLOROPHENYL)-N-(1-HYDROXY-2-METHYLPROPAN-2-YL)-2,2-DIMETHYL-3,4-DIHYDRO-2H-PYRANO[2,3-B]PYRIDINE-4-CARBOXAMIDE (ENANTIOMERIC MIX)]	5.13	6.82	–
CC1(C)CC(NC(=O)CO)c2cc(-c3ccc(Cl)cc3)c(-c3ccc(Cl)cc3Cl)nc2O1 (single isomer, unassigned; enantiomer 2) [N-(6-(4-CHLOROPHENYL)-7-(2,4-DICHLOROPHENYL)-2,2-DIMETHYL-3,4-DIHYDRO-2H-PYRANO[2,3-B]PYRIDIN-4-YL)-2-HYDROXYACETAMIDE (ENANTIOMERIC MIX)]	5.18	6.17	–
CC1(C)CC(NC(=O)C(C)(C)CO)c2cc(-c3ccc(Cl)cc3)c(-c3ccc(Cl)cc3Cl)nc2O1 (single isomer, unassigned; enantiomer 2) [N-(6-(4-CHLOROPHENYL)-7-(2,4-DICHLOROPHENYL)-2,2-DIMETHYL-3,4-DIHYDRO-2H-PYRANO[2,3-B]PYRIDIN-4-YL)-3-HYDROXY-2,2-DIMETHYLPROPANAMIDE (ENANTIOMERIC MIX)]	5.12	7.47	–
CC1(C)CC(NC(=O)CCO)c2cc(-c3ccc(Cl)cc3)c(-c3ccc(Cl)cc3Cl)nc2O1 (single isomer, unassigned; enantiomer 2) [N-(6-(4-CHLOROPHENYL)-7-(2,4-DICHLOROPHENYL)-2,2-DIMETHYL-3,4-DIHYDRO-2H-PYRANO[2,3-B]PYRIDIN-4-YL)-3-HYDROXYPROPANAMIDE (ENANTIOMERIC MIX)]	5.27	7.85	–
CC(C)(O)C(=O)NC1CC2(CCCCC2)Oc2nc(-c3ccccc3Cl)c(-c3ccc(Cl)cc3)cc21 (single isomer, unassigned; enantiomer 2) [N-(7'-(2-CHLOROPHENYL)-6'-(4-CHLOROPHENYL)-3',4'-DIHYDROSPIRO[CYCLOHEXANE-1,2'-PYRANO[2,3-B]PYRIDINE]-4'-YL)-2-HYDROXY-2-METHYLPROPANAMIDE (ENANTIOMERIC MIX)]	4.92	7.74	–
C[C@H](O)C(=O)NC1CC2(CCCCC2)Oc2nc(-c3ccccc3Cl)c(-c3ccc(Cl)cc3)cc21 (stereo in doubt; 12e) [(2S)-N-(7'-(2-CHLOROPHENYL)-6'-(4-CHLOROPHENYL)-3',4'-DIHYDROSPIRO[CYCLOHEXANE-1,2'-PYRANO[2,3-B]PYRIDINE]-4'-YL)-2-HYDROXYPROPANAMIDE (ENANTIOMERIC MIX)]	5.74	9.40	–
C[C@H](O)C(=O)NC1CC2(CCCCC2)Oc2nc(-c3ccccc3Cl)c(-c3ccc(Cl)cc3)cc21 (stereo in doubt; 12f) [(2S)-N-(7'-(2-CHLOROPHENYL)-6'-(4-CHLOROPHENYL)-3',4'-DIHYDROSPIRO[CYCLOHEXANE-1,2'-PYRANO[2,3-B]PYRIDINE]-4'-YL)-2-HYDROXYPROPANAMIDE (ENANTIOMERIC MIX)]	5.00	7.89	–
C[C@@H](O)C(=O)NC1CC2(CCCCC2)Oc2nc(-c3ccccc3Cl)c(-c3ccc(Cl)cc3)cc21 (stereo in doubt; 12h) [(2R)-N-(7'-(2-CHLOROPHENYL)-6'-(4-CHLOROPHENYL)-3',4'-DIHYDROSPIRO[CYCLOHEXANE-1,2'-PYRANO[2,3-B]PYRIDINE]-4'-YL)-2-HYDROXYPROPANAMIDE (ENANTIOMERIC MIX)]	5.47	8.70	–

From ChEMBL document CHEMBL1158602, “Dihydro-pyrano[2,3-b]pyridines and tetrahydro-1,8-naphthyridines as CB1 receptor inverse agonists: synthesis, SAR and biological evaluation” (Bioorg Med Chem Lett, 2010)
